The source made the active and inactive calls. The calls are words filed in the database; no cut-off is given here.
How the values were obtained:
MDA-MB-231 [1] = assay: Cytotoxicity against human MDA-MB-231 cells after 72 hrs by neutral red dye assay; type: functional, cell-based; details: MDA-MB-231, 72 h
Outline: (§1)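 Human tumour cells were grown as monolayers with 10% FBS and penicillin/streptomycin at 37 °C in 5% CO2 (HT-29 and T-24 in McCoy's, MDA-MB-231 in Leibovitz). They were exposed to compound in DMSO (≤0.5% v/v final) at screening concentrations of 20 and 100 μM for 72 h and read by neutral red uptake. Survival is relative to cells given DMSO only, in triplicate.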

HT-29 [2] = assay: Cytotoxicity against human HT-29 cells assessed as cell survival at 100 uM after 72 hrs by neutral red dye assay; type: functional; details: HT-29, 72 h, read-out: Survival
Outline: (§2)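 HT-29 and T-24 cells were grown in McCoy's medium and MDA-MB-231 in Leibovitz, each with 10% FBS plus penicillin/streptomycin, as monolayers at 37 °C in 5% CO2. Compounds in DMSO (≤0.5% v/v final) were applied for 72 h. Survival was read by neutral red uptake against 0.5% DMSO-treated cells, as the mean of triplicates.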

T-24 [3] = assay: Induction of apoptosis in human T24 cells assessed as DNA fragmentation after 48 hrs by ELISA relative to control; type: functional
Outline: (§3)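 DNA fragmentation was measured with the Cell Death Detection ELISA Plus kit after treatment of cultured tumour cells. The signal is expressed relative to untreated control cultures, which are set to 1.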

MDA-MB-231 [4] = assay: Induction of apoptosis in human MDA-MB-231 cells assessed as DNA fragmentation after 24 hrs by ELISA relative to control; type: functional; outline: as §3
HT-29 [5] = assay: Cytotoxicity against human HT-29 cells after 72 hrs by neutral red dye assay; type: functional, cell-based; details: HT-29, 72 h; outline: as §1
[6] = Cytotoxicity against human CRL11233 cells assessed as cell survival at 20 to 100 uM after 72 hrs by neutral red dye assay; type: cell-based; details: read-out: Survival
Outline: (§4)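 The non-tumoral lines were grown with 10% FBS plus penicillin/streptomycin, as monolayers at 37 °C in 5% CO2: CRL-8799 in MEG medium and CRL-11233 in BEGM. Compounds in DMSO (≤0.5% v/v final) were applied for 72 h. Survival was read by neutral red uptake against 0.5% DMSO solvent-treated controls, as the mean of triplicates.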

HT-29 [7] = assay: Induction of apoptosis in human HT-29 cells assessed as caspase3 activation at IC50 after 48 hrs by FACS analysis relative to control; type: functional
Outline: (§5)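 Active caspase-3 was detected by flow cytometry with a FITC anti-active-caspase-3 antibody kit, with readings at 14, 24 and 48 h. Treated cells were compared with untreated control cells. Results are scored as (+) for an increase of about 50% and (++) for a larger rise.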

[8] = Cytotoxicity against human CRL8799 cells assessed as cell survival at 20 to 100 uM after 72 hrs by neutral red dye assay; type: cell-based; details: read-out: Survival; outline: as §4
MDA-MB-231 [9] = assay: Cytotoxicity against human MDA-MB-231 cells assessed as cell survival at 100 uM after 72 hrs by neutral red dye assay; type: functional; details: MDA-MB-231, 72 h, read-out: Survival; outline: as §2
HT-29 [10] = assay: Induction of apoptosis in human HT-29 cells assessed as DNA fragmentation after 48 hrs by ELISA relative to control; type: functional; outline: as §3
T-24 [11] = assay: Cytotoxicity against human T24 cells assessed as cell survival at 100 uM after 72 hrs by neutral red dye assay; type: functional; details: T-24, 72 h, read-out: Survival; outline: as §2
T-24 [12] = assay: Cytotoxicity against human T24 cells after 72 hrs by neutral red dye assay; type: functional, cell-based; details: T-24, 72 h; outline: as §1
T-24 [13] = assay: Induction of apoptosis in human T24 cells assessed as caspase3 activation at IC50 after 48 hrs by FACS analysis relative to control; type: functional; outline: as §5

Structure (SMILES)	IC50 (MDA-MB-231 [1]) [µM]	viability at 100 µM (HT-29 [2]) [%]	fold change (FC) (T-24 [3])	Activity (MDA-MB-231 [4])	IC50 (HT-29 [5]) [µM]	viability at 72 h, up to 100 µM [6] [%]	Activity (HT-29 [7]) [%]	viability at 72 h, up to 100 µM [8] [%]	viability at 100 µM (MDA-MB-231 [9]) [%]	fold change (FC) (HT-29 [10])	viability at 100 µM (T-24 [11]) [%]	IC50 (T-24 [12]) [µM]	Activity (T-24 [3])	Activity (T-24 [13]) [%]	fold change (FC) (MDA-MB-231 [4])	Activity (HT-29 [10])
c1ccc(CCCCNc2nc(NCCCCc3ccccc3)c3cccnc3n2)cc1	1.1	< 45	4.6	inactive	5	82	50	86	< 45	1.4	< 45	1.4	–	–	–	–
c1ccc(CNc2nc(NCc3ccccc3)c3ccccc3n2)cc1	1.79	< 45	–	inactive	4.72	100	–	89	< 45	3.6	< 45	5.96	inactive	75	–	–
Cc1ccc(CCNc2nc(NCCc3ccc(C)cc3)c3ccccc3n2)cc1	4.65	< 45	–	–	1.64	0	50	0	< 45	–	< 45	2.17	inactive	–	2.4	inactive
c1ccc(CCNc2nc(NCCc3ccccc3)c3ccccc3n2)cc1	2.18	< 45	–	inactive	2.3	100	–	92	< 45	–	< 45	2.86	inactive	50	–	inactive
c1ccc(CCCNc2ccnc(NCCCc3ccccc3)n2)cc1	0.36	< 45	1.7	–	12.4	1	50	10	< 45	–	< 45	8.67	–	–	3.2	inactive
CCCCCCCNc1nc(SCC)nc2ncccc12	2.6	< 45	–	–	19.9	100	–	93	< 45	2.4	< 45	5.3	inactive	75	2.7	–
CCCCCNc1nc(SCCCC)nc2ncccc12	6.3	< 45	–	–	12.6	76	–	84	< 45	1.9	< 45	8.9	inactive	50	1.7	–
Cc1ccc(CNc2ccnc(NCc3ccc(C)cc3)n2)cc1	19.1	< 45	4.8	–	14.9	1	–	6	< 45	2	< 45	22.2	–	–	1.5	–
COc1ccc(CNc2nc(NCc3ccc(OC)cc3)c3cccnc3n2)cc1	2.9	< 45	2.3	–	–	100	50	85	< 45	2.7	< 45	–	–	–	1.5	–
COc1ccc(CNc2nc(NCc3ccc(OC)cc3)c3ccccc3n2)cc1	3.87	< 45	5	inactive	2.88	100	50	0	< 45	8.5	< 45	3.87	–	–	–	–
Cc1ccc(CNc2nc(NCc3ccc(C)cc3)c3cccnc3n2)cc1	3.2	< 45	2.7	–	7.5	100	–	95	< 45	–	< 45	5	–	–	4	inactive
Cc1ccc(CNc2nc(NCc3ccc(C)cc3)c3ccccc3n2)cc1	5.47	< 45	4.3	inactive	4.42	33	–	13	< 45	5.2	< 45	15.4	–	–	–	–
CCCCNc1nc(NCCCC)c2ccccc2n1	1.09	< 45	–	inactive	6.96	1	–	4	< 45	1.5	< 45	19.3	inactive	–	–	–
CCCCCCNc1nc(SCC)nc2ncccc12	1.4	< 45	1.5	–	22.5	–	75	–	< 45	8.1	< 45	5.9	–	–	3.3	–
c1ccc(CCCNc2nc(NCCCc3ccccc3)c3cccnc3n2)cc1	5.8	< 45	3.1	–	1.7	0	50	0	< 45	6	< 45	13.2	–	–	1.6	–
c1ccc2c(CCNc3nc(NCCc4c[nH]c5ccccc45)c4cccnc4n3)c[nH]c2c1	5.1	< 45	–	inactive	3	–	75	56	< 45	3	< 45	7.7	inactive	–	–	–
CCCCCNc1nc(NCCCCC)c2cccnc2n1	1.2	< 45	4.4	–	0.58	54	–	100	< 45	0.9	< 45	0.7	–	–	2.8	–
CCCNc1nc(NCCC)c2ccccc2n1	4.43	< 45	2	inactive	18.9	66	–	0	< 45	–	< 45	28.9	–	–	–	inactive
Clc1ccc(CNc2nc(NCc3ccc(Cl)cc3)c3cccnc3n2)cc1	8.3	< 45	1.9	–	15	100	–	0	< 45	–	< 45	11	–	–	1.3	inactive
c1ccc(CCNc2ccnc(NCCc3ccccc3)n2)cc1	3.01	< 45	1.2	–	6.97	5	–	5	< 45	–	< 45	9.14	–	–	1.3	inactive

Reference: ChEMBL document CHEMBL1821616, “New insights into the structural requirements for pro-apoptotic agents based on 2,4-diaminoquinazoline, 2,4-diaminopyrido[2,3-d]pyrimidine and 2,4-diaminopyrimidine derivatives” (Eur J Med Chem, 2011)
